In brackets after ≈: the same amount, converted by molar mass. Activity calls are given as the source filed them. The rule behind the calls is not given here.
Tests used:
[1] = test system: Saccharomyces cerevisiae; experiment: Effect on (1->3)-beta-D-glucan synthase-mediated [14C]-Glucose incorporation in Saccharomyces cerevisiae assessed as residual activity after 30 mins
How it was run: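 Membrane fraction (18000g pellet) from early-log S. cerevisiae MATa trp1 ura3 leu2 his3 pep4::HIS3 nuc1::LEU2 broken with glass beads; 15 µg protein in 40 µL; compound 20 µg/assay added in MeOH; [14C]-glucose incorporation into insoluble glucan; 30 min at 30 °C, stopped with 10% TCA; duplicates; papulacandin B as standard.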

[2] = test system: Aspergillus fumigatus; experiment: Antifungal activity against Aspergillus fumigatus ATCC 26934 after 48 hrs by spectrophotometry; type: functional; details: ATCC 26934, 48 h, read-out: MIC100
[3] = test system: Saccharomyces cerevisiae; experiment: Antifungal activity against Saccharomyces cerevisiae ATCC 9763 after 48 hrs by sorbitol protection assay by spectrophotometry; type: functional; details: ATCC 9763, 48 h; for MIC: read-out: MIC100
How it was run: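 S. cerevisiae ATCC 9763 by the standard broth microdilution procedure, run on duplicate plates of 2-fold dilutions, one plate with 0.8 M sorbitol added to every well as osmotic support; MICs read at 2 and 7 days.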

[4] = Hemolytic effect in erythrocytes upto 120 mins by spectrophotometry; type: ADME, cell-based; details: erythrocyte, 2 h
How it was run: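 Heparinized human red blood cells washed three times in isotonic PBS pH 7.0, made into a 4% suspension in sterile 5% glucose. Compound from DMSO stock diluted in 5% glucose to final 188 to 9 µM; incubated at 37 °C. Released haemoglobin read at 540 nm. LC100 is the lowest concentration giving complete lysis (clearing). DMSO alone served as the vehicle control.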

[5] = test system: Cryptococcus neoformans; experiment: Antifungal activity against Cryptococcus neoformans ATCC 32264 after 48 hrs by spectrophotometry; type: functional; details: ATCC 32264, 48 h; for MIC: read-out: MIC100
[6] = test system: Aspergillus niger; experiment: Antifungal activity against Aspergillus niger ATCC 9029 after 48 hrs by spectrophotometry; type: functional; details: ATCC 9029, 48 h
[7] = test system: Neurospora crassa; experiment: Antifungal activity against Neurospora crassa ATCC 9279 after 48 hrs by spectrophotometry; type: functional; details: ATCC 9279, 48 h, read-out: MIC100
[8] = test system: Candida albicans; experiment: Antifungal activity against Candida albicans ATCC 10231 after 48 hrs by spectrophotometry; type: functional; details: ATCC 10231, 48 h; for MIC: read-out: MIC100
[9] = test system: Aspergillus flavus; experiment: Antifungal activity against Aspergillus flavus ATCC 9170 after 48 hrs by spectrophotometry; type: functional; details: ATCC 9170, 48 h, read-out: MIC100
[10] = target: Chitin synthase 1 (Neurospora crassa OR74A) (UniProt P29070); experiment: Enhancement of chitin synthase 1 activity in Neurospora crassa assessed as increase in amount of cell wall chitin at 37 uM by calcofluor staining
Chitin synthase 1 (Neurospora crassa OR74A), sequence (P29070 whole entry): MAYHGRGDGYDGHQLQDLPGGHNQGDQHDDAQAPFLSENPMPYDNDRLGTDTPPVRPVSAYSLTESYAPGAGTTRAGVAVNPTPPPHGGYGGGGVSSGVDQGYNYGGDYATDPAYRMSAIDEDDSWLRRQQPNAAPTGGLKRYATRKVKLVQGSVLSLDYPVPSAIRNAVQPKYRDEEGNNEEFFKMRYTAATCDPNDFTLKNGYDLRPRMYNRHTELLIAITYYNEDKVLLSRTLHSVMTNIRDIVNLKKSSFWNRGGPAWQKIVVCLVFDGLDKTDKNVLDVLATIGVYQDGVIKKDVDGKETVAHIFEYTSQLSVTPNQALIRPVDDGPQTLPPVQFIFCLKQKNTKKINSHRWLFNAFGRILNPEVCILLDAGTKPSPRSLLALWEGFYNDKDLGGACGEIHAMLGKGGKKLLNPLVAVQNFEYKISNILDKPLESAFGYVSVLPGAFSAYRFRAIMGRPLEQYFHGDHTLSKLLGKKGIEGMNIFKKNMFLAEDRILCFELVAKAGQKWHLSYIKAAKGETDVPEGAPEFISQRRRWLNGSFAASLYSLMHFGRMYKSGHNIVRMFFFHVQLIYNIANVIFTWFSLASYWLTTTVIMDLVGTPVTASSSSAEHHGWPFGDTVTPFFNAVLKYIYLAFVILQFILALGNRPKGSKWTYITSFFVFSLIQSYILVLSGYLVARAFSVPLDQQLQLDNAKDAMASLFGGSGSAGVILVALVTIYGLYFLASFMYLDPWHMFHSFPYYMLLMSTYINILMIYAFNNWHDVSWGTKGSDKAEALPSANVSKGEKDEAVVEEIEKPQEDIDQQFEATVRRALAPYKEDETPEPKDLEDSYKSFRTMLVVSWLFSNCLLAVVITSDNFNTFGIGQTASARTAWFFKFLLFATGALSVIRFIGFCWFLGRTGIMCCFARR
How it was run: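 Exponentially growing N. crassa ATCC 9279 hyphae in YEPD liquid medium, untreated or exposed to 37 µM, washed and stained with Calcofluor white (20 µM final, 5 min, rt), washed; chitin visualised as bluish fluorescence under UV by fluorescence microscopy, 400×, same exposure times.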

[11] = target: Chitin synthase 1 (Neurospora crassa OR74A) (UniProt P29070); experiment: Enhancement of chitin synthase 1 activity in Neurospora crassa assessed as increase in cell wall thickness at 37 uM by transmission electron microscopy
[12] = target: T1, Chitin synthase 1 (Saccharomyces cerevisiae S288c) (UniProt P08004); experiment: Effect on chitin synthase 1-mediated incorporation of [14C]N-acetylglucosamine in Saccharomyces cerevisiae assessed as residual activity after 90 mins
T1 sequence (whole entry): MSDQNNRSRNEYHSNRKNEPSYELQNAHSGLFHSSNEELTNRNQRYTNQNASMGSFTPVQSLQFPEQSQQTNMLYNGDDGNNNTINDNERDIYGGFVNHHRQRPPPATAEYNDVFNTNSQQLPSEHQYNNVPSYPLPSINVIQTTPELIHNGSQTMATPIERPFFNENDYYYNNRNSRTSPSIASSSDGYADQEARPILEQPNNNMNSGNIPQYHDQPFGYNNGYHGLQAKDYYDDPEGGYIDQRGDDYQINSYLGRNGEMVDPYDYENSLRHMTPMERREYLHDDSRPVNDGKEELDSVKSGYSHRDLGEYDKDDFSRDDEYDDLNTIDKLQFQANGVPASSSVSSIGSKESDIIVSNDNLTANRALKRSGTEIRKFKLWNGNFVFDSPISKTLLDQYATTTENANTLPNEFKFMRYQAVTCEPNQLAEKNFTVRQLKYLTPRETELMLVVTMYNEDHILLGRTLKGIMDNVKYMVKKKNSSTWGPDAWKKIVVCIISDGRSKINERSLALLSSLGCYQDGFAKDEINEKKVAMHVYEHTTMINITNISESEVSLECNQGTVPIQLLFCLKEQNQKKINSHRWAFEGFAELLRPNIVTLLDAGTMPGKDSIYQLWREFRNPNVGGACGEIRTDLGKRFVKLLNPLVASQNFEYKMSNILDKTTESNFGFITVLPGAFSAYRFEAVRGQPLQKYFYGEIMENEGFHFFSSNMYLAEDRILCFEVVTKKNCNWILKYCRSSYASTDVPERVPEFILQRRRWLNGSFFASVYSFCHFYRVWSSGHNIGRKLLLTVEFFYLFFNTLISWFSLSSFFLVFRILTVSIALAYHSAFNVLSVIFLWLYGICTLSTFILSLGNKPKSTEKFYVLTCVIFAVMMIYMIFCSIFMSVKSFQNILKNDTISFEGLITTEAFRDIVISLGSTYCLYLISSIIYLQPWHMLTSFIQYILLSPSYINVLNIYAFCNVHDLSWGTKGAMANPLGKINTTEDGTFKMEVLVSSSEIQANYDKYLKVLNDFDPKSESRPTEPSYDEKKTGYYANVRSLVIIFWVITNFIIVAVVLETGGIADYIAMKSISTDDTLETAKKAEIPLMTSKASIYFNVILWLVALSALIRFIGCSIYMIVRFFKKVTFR

[13] = test system: Neurospora crassa; experiment: Antifungal activity against Neurospora crassa assessed as increase in thickness of hyphae relative to control at 37 uM; type: functional, organism-based
How it was run: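 N. crassa ATCC 9279, 1 × 10^5 spores/mL, grown 24 h at 28 °C with shaking (145 rpm) in YEPD with or without 37 µM. Mycelium fixed in 4% glutaraldehyde in 0.1 M cacodylate, OsO4 and KMnO4 treated, acetone-dehydrated, Spurr-embedded; ultrathin sections stained with uranyl acetate and Reynolds solution; wall thickness measured by transmission electron microscopy.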

[14] = target: T1, Chitin synthase 1 (Saccharomyces cerevisiae S288c); experiment: Effect on chitin synthase 1-mediated incorporation of [14C]N-Acetylglucosamine in Saccharomyces cerevisiae assessed as residual activity after 90 mins in presence of trypsin
How it was run: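 Same S. cerevisiae membrane fraction, 30 µg protein in 50 µL; compound 20 µg/assay in MeOH; zymogen activated by trypsin (2 µL of 0.25 µg/µL, 15 min, 30 °C) then stopped with trypsin inhibitor; [14C]-N-acetylglucosamine incorporation into chitin over 90 min at 30 °C, stopped with 10% TCA; duplicates; nikkomycin Z as reference.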

[15] = test system: Saccharomyces cerevisiae; experiment: Antifungal activity against Saccharomyces cerevisiae assessed as increase in cellular leakage at 74 uM relative to sodium dodecyl sulphate at 6-48 hrs using spectrophotometry; type: functional
How it was run: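 S. cerevisiae ATCC 9763 grown with shaking at 30 °C to early stationary phase, washed twice, diluted to (3-5) × 10^7 cells/mL in cold MOPS buffer pH 6.0; compound at final 74 µM; 2% SDS set as 100% leakage; incubated at 30 °C and sampled at 6, 12, 24 and 48 h; supernatant absorbance at 260 nm; means of at least two independent assays; Student's test.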

[16] = target: T1, Chitin synthase 1 (Saccharomyces cerevisiae S288c); experiment: Enhancement of chitin synthase 1 activity in Saccharomyces cerevisiae assessed as increase in amount of cell wall chitin at 37 uM by calcofluor staining
How it was run: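 Exponentially growing S. cerevisiae ATCC 9763 in YEPD, untreated or exposed to 37 µM, washed and stained with Calcofluor white (20 µM final, 5 min, rt); fluorescence around mother and daughter cell surfaces examined by UV fluorescence microscopy, 400×, same exposure times.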

[17] = target: T1, Chitin synthase 1 (Saccharomyces cerevisiae S288c); experiment: Enhancement of chitin synthase 1 activity in Saccharomyces cerevisiae assessed as increase in amount of cell wall chitin at 100 mg by Reissig method
How it was run: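 Untreated and 37 µM-treated S. cerevisiae cells (100 mg each) extracted with 6% KOH for 90 min, digested with chitinase and glusulase; N-acetylglucosamine measured by the Reissig reaction (potassium tetraborate, boiling 3 min, DMAB 20 min at 36-38 °C), absorbance at 585 nm; NAG as standard.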

[18] = test system: Saccharomyces cerevisiae; experiment: Antifungal activity against Saccharomyces cerevisiae assessed as binding to membrane ergosterol in presence of exogenous ergosterol; type: functional, organism-based

Compound | Activity [1] [%] | MIC [2] [µM] | MIC [3] [µM] | LC100 [4] [µM] | MIC [5] [µM] | MIC ([6]; read-out: MIC100) [µM] | MIC [7] [µM] | MIC [8] [µM] | MIC [9] [µM] | other results
CCC(O)/C=C/C=C/C=C/C(=O)OC[C@H]1O[C@@H](O[C@H]2[C@H](OC(=O)/C=C/C=C/CC(O)/C(C)=C/C=C/CCC(C)CC)[C@@H](O)[C@@]3(OCc4cc(O)cc(O)c43)O[C@@H]2CO)[C@H](O)[C@@H](O)[C@H]1O (stereo partly drawn) | 5 |  |  |  |  |  |  |  |  | 
C[C@@H]1[C@H](O)[C@@H](C)/C=C/C=C/C=C/C=C/C=C/C=C/C=C/[C@H](O[C@@H]2O[C@H](C)[C@@H](O)[C@H](N)[C@@H]2O)C[C@@H]2O[C@](O)(C[C@@H](O)C[C@@H](O)[C@H](O)CC[C@@H](O)C[C@@H](O)CC(=O)O[C@H]1C)C[C@H](O)[C@H]2C(=O)O [AMPHOTERICIN B] |  | 0.5 (≈ 0.462 µg/mL) | 1.62 (≈ 1.5 µg/mL) | 13.5 | 0.27 (≈ 0.25 µg/mL) | 0.5 (≈ 0.462 µg/mL) | 1 (≈ 0.924 µg/mL) | 0.84 (≈ 0.776 µg/mL) | 0.5 (≈ 0.462 µg/mL) | 
COC(=O)[C@@]1(C)CC[C@]2(C(=O)O)CC[C@]3(C)C(=CC[C@@H]4[C@@]5(C)C[C@H](O)[C@H](O[C@@H]6OC[C@@H](O)[C@H](O)[C@H]6O)[C@@](C)(CO)[C@@H]5CC[C@]43C)[C@@H]2C1 [PHYTOLACCOSIDE B] | 93.4 | 188 (≈ 125 µg/mL) | 74 (≈ 49.2 µg/mL) | > 188 | 112 (≈ 74.5 µg/mL) |  | 74 (≈ 49.2 µg/mL) | 74 (≈ 49.2 µg/mL) | 74 (≈ 49.2 µg/mL) | Activity [10]: Active; MFC [3]: 150 µM (≈ 99.7 µg/mL); MIC50 [3]: 18 µM (≈ 12 µg/mL); MIC80 [3]: 37 µM (≈ 24.6 µg/mL); Activity [11]: 400 nm; MFC [5]: 112 µM (≈ 74.5 µg/mL); MIC50 [5]: 9 µM (≈ 5.98 µg/mL); MIC80 [5]: 74 µM (≈ 49.2 µg/mL); Activity [12]: 190%; MIC ([6]; read-out: MIC): 188 µM (≈ 125 µg/mL); Activity [13]: Active; Activity [14]: 166%; Activity [15]: 17%; Activity [16]: Active; MFC [8]: 150 µM (≈ 99.7 µg/mL); MIC50 [8]: 74 µM (≈ 49.2 µg/mL); MIC80 [8]: 74 µM (≈ 49.2 µg/mL); Activity [17]: 23%; Activity [18]: inactive
CC(=O)N1CCN(c2ccc(OCC3COC(Cn4ccnc4)(c4ccc(Cl)cc4Cl)O3)cc2)CC1 (stereo not drawn) [KETOCONAZOLE] |  | 0.13 (≈ 0.0691 µg/mL) | 1 (≈ 0.531 µg/mL) |  | 0.5 (≈ 0.266 µg/mL) | 0.25 (≈ 0.133 µg/mL) | 2 (≈ 1.06 µg/mL) | 1 (≈ 0.531 µg/mL) | 0.5 (≈ 0.266 µg/mL) | 
